ABHD4 inh – inhibitors of mouse ABHD4; Q8VD66; purified mABHD4, FP-Rh probe fluorescence polarization; inhibition, % at 8.92 µM; 370,000 tested, 0.54% active;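 active = inhibition exceeding the mean over every tested compound plus 3 SD, cut at about 30% in these data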;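 note: 0% = plate median of compound wells and 100% = S159A mutant with DMSO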
Target sequence (Q8VD66 whole entry, looked up): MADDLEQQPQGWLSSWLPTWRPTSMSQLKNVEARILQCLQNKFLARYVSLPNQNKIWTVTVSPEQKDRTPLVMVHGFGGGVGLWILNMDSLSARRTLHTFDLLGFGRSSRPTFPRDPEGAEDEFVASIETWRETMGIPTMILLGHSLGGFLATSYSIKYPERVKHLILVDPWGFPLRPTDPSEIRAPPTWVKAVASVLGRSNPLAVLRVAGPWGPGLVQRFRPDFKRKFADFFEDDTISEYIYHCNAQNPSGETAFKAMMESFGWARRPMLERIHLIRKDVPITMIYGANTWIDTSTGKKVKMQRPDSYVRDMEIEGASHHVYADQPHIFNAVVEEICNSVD
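Assay system: wild-type mouse ABHD4 protein; compound: single nominal dose of 8.92 µM, 0.89% DMSO final; schedule: 45 min + 60 min at 25 °C; measured by: FP readout, ex 525 nm / em 598 nm; evaluation: % inhibition of FP-Rh probe binding versus controls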
HTRA1 inh – inhibitors of human serine peptidase HTRA1. recombinant HTRA1, FP-rhodamine activity-based probe, fluorescence polarization. inhibition, % at 5.96 µM. 340,000 tested, 0.5% active. AID 504803; in the data active = inhibition above about 36%;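 note: 0% = enzyme with DMSO and 100% = wells lacking enzyme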
SIAE inh – blocks human sialic acid acetylesterase | Q9HAT2 | SIAE FP-Rh probe binding, fluorescence polarization | inhibition, % at 9.66 µM | 370,000 tested, 0.69% active;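 active = inhibition above a cutoff: mean of compounds within the control limits plus 3 SD of those, cut at about 17% in these data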;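 note: 0% = plate median of compound wells and 100% = probe without SIAE protein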
PRMT1 inh – inhibitors of human PRMT1. inhibition, % at 2.79 µM. AID 652257. recombinant PRMT1, activity-based probe fluorescence polarization. 370,000 tested, 1.3% active;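 active = inhibition above about 21% made by adding two undisclosed values, limit read from the data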
rCAG binder – binds r(CAG) RNA repeats; r(CAG) RNA repeat, TO-PRO-1 dye displacement fluorescence; inhibition, % at 3 µM; 370,000 tested, 1.3% active;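 active = inhibition above the plate cutoff, the mean of all test compounds on that plate plus 3 SD, cut at about 35% in these data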;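 note: 0% = DMSO alone and 100% = 100 µM mitoxantrone as full dye displacement; higher means more dye released from RNA so lower well fluorescence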
TCR CD3 inh – human TCR-CD3 binding inhibition | AID 651800 | inhibition, % at 9.4 µM | TAMRA-labeled TCR probe fluorescence, biochemical | 360,000 tested, 0.37% active; in the data active = inhibition above about 19%;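 note: recombinant mutant TCR 2C K166C tagged with TAMRA read by polarization; 0% = receptor in buffer alone and 100% = receptor with positive control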
PRMT1 inh conf – confirmation of human PRMT1 inhibitors; shares compounds with PRMT1 inh; 3,300 tested, 42% active; recombinant His-PRMT1, activity-based probe fluorescence polarization; inhibition, % at 2.79 µM;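 active = mean inhibition across replicates above the hit cutoff derived for the earlier primary screen, cut at about 22% in these data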
* hit, by the source's call; / = no result shown. The list is not random: actives were taken first. Their share in the collection is about 3.5%.

SMILES	ABHD4 inh	HTRA1 inh	SIAE inh	PRMT1 inh	rCAG binder	TCR CD3 inh	PRMT1 inh conf
S=C(NCc1ccco1)Nc1cc(-c2ccccc2)[nH]n1	-27	-38	-7	32*	6	-7	29*
CCC(=O)OCCNc1cc(Sc2nccn2C)c2nonc2c1[N+](=O)[O-]	2	0	-1	43*	1	4	65*
Cc1ccccc1C(=O)N(C)[C@H]1C[C@H]2c3[nH]c4c(-c5ccc6c(c5)OCO6)cccc4c3CCN2C(=O)[C@H]1[C@H](C)O	-1	/	-3	0	3	6	/
COCCn1c2nc(=O)n(-c3ccccc3)c(=O)c-2nc2ccccc21	5	4	3	115*	-72	7	113*
CCn1c(C)c(C(C)=O)c(N2CCN(C(c3ccccc3)c3ccccc3)CC2)nc1=S	7	-4	-5	-1	-5	0	/
Cc1ccc(-c2cc(C(=O)NN=Cc3cccc(Oc4ccccc4)c3)[nH]n2)cc1C	-72	/	-89	-8	15	/	/
O=C(OCC#CCSc1nnc(-c2cccc3ccccc23)o1)c1ccncc1	0	/	-5	2	/	/	/
Oc1ccc(/C=N/n2cc(-c3ccccc3)[nH]c2=S)cc1	-8	-1	-5	44*	9	1	24*
CC(=O)C1=C(C)Nc2cc(C(F)(F)F)ccc2S1	5	-7	-3	28*	8	1	13
COC(=O)C1CN(C2CCCC2)CCS(=O)(=O)N1Cc1cn(Cc2ccc(C)cc2)nn1 (stereo unspecified)	5	/	-1	2	4	/	/
C=CCN1[C@H](CO)[C@H](c2ccc(Br)cc2)[C@@H]1C#N	-1	/	-2	-6	2	/	/
C=CCc1cccc(C=NNC(=O)c2ccco2)c1O	-4	/	1	0	5	/	/
COCc1cc(N2CCN(C(=O)OC(C)(C)C)C[C@H]2C)ccc1N1CC[C@@H](O)C1	26	/	4	66*	11	-9	9
S=c1[nH]nc(-c2cc(-c3ccco3)[nH]n2)n1-c1cccc2ccccc12	13	-6	2	36*	22	0	33*
Clc1ccc([C@H]2OC[C@@]3(CNC4CCCCC4)CS[C@H](c4ccc(Cl)cc4)N23)cc1	-3	/	-3	4	3	/	/
O=C(NC(=S)NC1CCSC1=O)c1ccccc1 (stereo unspecified)	0	-5	4	30*	12	3	9
COc1ccc(Nc2ccccc2N)cc1	17	-6	-39	14	6	-6	/
CC(C)NC(=O)c1cc(-c2ccco2)nn1-c1ccc(Cl)cc1	-6	-1	-5	31*	14	-13	20
O=C(CN1C(=O)CNC1=O)Nc1ccc(Cl)cc1	-7	-3	0	-4	2	2	/
Cc1cccc2sc(NC(=O)Cn3cccc3)nc12	-11	-8	-1	33*	19	-5	19
Cc1cc(C)cc(C(=O)OCCCN(C)C2CN(Cc3cn(Cc4cccc(F)c4)nn3)S(=O)(=O)C2)c1 (stereo unspecified)	-8	/	3	-3	2	/	/
CC(C)C[C@H]1COc2cccc(F)c2S(=O)(=O)N1Cc1cn(Cc2ccc(F)cc2)nn1	-13	/	-4	1	-2	/	/
CCCCCN1CCCCC(NC(=O)c2ccc(F)c(F)c2)C1=O (stereo unspecified)	3	/	1	3	-2	/	/
COc1ccc(C2CC(=O)N3CN(c4ccc(C)c(Cl)c4)CSC3=C2C#N)cc1OC (stereo unspecified)	9	-5	-11	41*	21	-6	25*
Cc1cc(C)nc(Sc2nc(Cl)nc(N(c3ccccc3)c3ccccc3)n2)n1	-16	1	2	59*	-4	-6	10
SMILES	ABHD4 inh	HTRA1 inh	SIAE inh	PRMT1 inh	rCAG binder	TCR CD3 inh	PRMT1 inh conf
COC(=O)c1cc2c(c3c4cc(OC)ccc4n(C(=O)c4ccccc4)c13)C(=O)N(C1CCCCC1)C2	18	/	2	6	15	-1	/
O=C(NNc1nc(-c2ccccc2)cs1)c1cccs1	3	/	6	51*	26	-1	-2
O=C(OCC#CCSc1nnc(-c2cccc3ccccc23)o1)c1ccccc1	-15	/	-5	2	/	/	/
CC(C)OC(=O)CSc1nnc(-c2ccccn2)n1-c1ccccc1	-5	2	3	-1	0	-3	/
Cc1ccc(NC(=O)C2C(=O)N(C)c3ccccc32)cc1 (stereo unspecified)	-5	2	0	-5	3	2	/
Cc1ccc(/C=[N+](\[O-])c2ccccc2C)o1	0	3	2	30*	0	-6	-3
COc1ccc(NC(=O)c2ccc(=O)oc2)cc1	5	-6	2	3	8	7	/
C[C@@H]1[C@@H](c2ccccc2)c2cc3ccccc3nc2-c2nc3ccccc3cc2[C@@H]1C(=O)N1CCCC1	1	/	-1	2	6	/	/
COc1ccccc1COC(=O)c1cccc(S(=O)(=O)N(C)Cc2ccccc2)c1	-9	/	-4	4	7	/	/
CCOC(=O)C1(c2ccccc2)SC(C(=O)OCC)(c2ccccc2)S1 (stereo unspecified)	-1	-1	-3	71*	1	-3	59*
COC(=O)C[C@H]1CC[C@H]2[C@H](COc3ccc(NS(=O)(=O)c4ccccc4C)cc3C(=O)N2C)O1	6	/	2	1	5	/	/
CC(=O)c1c(N2CCN(C(=O)c3ccco3)CC2)nc(=S)n(-c2ccccc2)c1C	-6	1	-5	36*	-3	-4	39*
Cc1ccccc1Cn1cc(CN2[C@H](Cc3ccccc3)COc3cc(Br)ccc3S2(=O)=O)nn1	0	/	-3	-4	9	/	/
O=c1oc2c3c4c(cc2c(C(F)(F)F)c1CCN1CCOCC1)CCCN4CCC3	-5	5	-7	53*	-58	0	24*
Cc1c[nH]c2cccc(-c3ccc(Cl)cc3Cl)c12	-12	/	3	-1	2	/	/
O=C(/C=C/c1ccco1)Nc1ccccc1C(=O)Nc1cccc(C(=O)O)c1	-17	-13	0	25*	27	1	-2
CCCOC(=O)c1c(NC(=O)C2C3C=CC(C3)C2C(=O)O)sc2c1CCC(C)C2 (stereo unspecified)	7	4	3	52*	15	-7	4
CCOc1ccc(N2C(=O)CC(NCCNc3ccc([N+](=O)[O-])cn3)C2=O)cc1 (stereo unspecified)	-8	-3	-3	49*	5	-3	7
CCOc1ccc(C(=O)NC2C(=O)N3C(C(=O)O)=C(COC(C)=O)CSC23)cc1OCC (stereo unspecified)	9	3	-1	27*	15	5	9
O=C(O)c1ccc(/C=C2\SC(=Nc3ccccc3)N(c3ccccc3)C2=O)cc1	-8	-11	-4	1	13	9	/
COC(=O)c1ccc(N2CN=C(c3ccc(C)cc3)NC2=S)cc1	-1	-18	-12	35*	2	4	-6
